Data reported in ChEMBL document CHEMBL1154898, “Hepatoprotective constituents from the roots and stems of Erycibe hainanesis” (J Nat Prod, 2010).
Calls of active or inactive are those of the source. No cut-off for these calls is given here.

Columns and labels:
[1] = Cytotoxicity against rat WB-F344 cells assessed as cell survival rate after 1 hr at 10 uM by MTT assay; format: cell-based; conditions: read-out: Survival
Method in brief: (§1)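 WB-F344 rat hepatic epithelial stem-like cells were seeded at 1 × 10⁴ cells/well in DMEM with 3% FCS, penicillin and streptomycin, and precultured 24 h at 37 °C in 5% CO₂. Test sample was added in fresh medium for 1 h, then 40 mM D-galactosamine for 24 h; parallel wells without D-galactosamine gave cytotoxicity. MTT (0.5 mg/mL) was added for 3.5 h, formazan dissolved in DMSO and read at 492 nm. Survival is % of normal, mean ± SD, n = 3.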

[2] = tested on: WB-F344; experiment: Hepatoprotective activity in rat WB-F344 cells assessed as inhibition of D-galactosamine-induced cytotoxicity at 100 uM after 1 hrs by MTT assay relative to control treated before D-galactosamine challenge
[3] = (§2) Hepatoprotective activity in rat WB-F344 cells assessed as inhibition of D-galactosamine-induced cytotoxicity at 10 uM after 1 hrs by MTT assay relative to control treated before D-galactosamine challenge; format: functional; conditions: WB-F344, 1 h
Method in brief: (§3)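 WB-F344 rat hepatic epithelial stem-like cells, 1 × 10⁴ per well in DMEM with 3% fetal calf serum and penicillin/streptomycin, precultured 24 h at 37 °C in 5% CO₂. Test samples were added in fresh medium for 1 h, then cells were exposed to 40 mM D-galactosamine for 24 h. Readout was MTT 0.5 mg/mL for 3.5 h, formazan dissolved in DMSO, OD at 492 nm. Inhibition (%) = (OD sample − OD control)/(OD normal − OD control) × 100. Values are mean ± SD, n = 3.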

[4] = Cytotoxicity against rat WB-F344 cells assessed as cell survival rate after 1 hr at 100 uM by MTT assay; format: cell-based; conditions: read-out: Survival; method in brief: as §1
[5] = tested on: WB-F344; experiment: as §2; format: functional; method in brief: as §3

Structure (SMILES)	Activity [2]	also measured
COc1cc2ccc(=O)oc2cc1O[C@@H]1O[C@H](CO[C@@H]2OC[C@](O)(CO)[C@H]2OC(=O)c2cc(OC)c(O)c(OC)c2)[C@@H](O)[C@H](O)[C@H]1O [ERYCIBOSIDE B]	–	viability at 1 h, 10 µM [1]: 47%
COc1cc(C(=O)OC[C@@]2(O)CO[C@@H](OC[C@H]3O[C@@H](OCCc4ccc(O)cc4)[C@H](O)[C@@H](O)[C@@H]3O)[C@@H]2O)cc(OC)c1O	inactive	–
CCOC(=O)[C@]1(O)C[C@@H](O)[C@@H](OC(=O)/C=C/c2ccc(O)c(O)c2)[C@H](OC(=O)/C=C/c2ccc(O)c(O)c2)C1	inactive	–
COc1cc(C(=O)O)ccc1O	inactive	–
COc1cc(C(=O)O[C@@H]2[C@@H](OC(=O)/C=C/c3ccc(O)c(O)c3)C[C@@](O)(C(=O)O)C[C@@H]2O)cc(OC)c1O	inactive	–
CCOC(=O)[C@]1(O)C[C@@H](O)[C@@H](O)[C@H](OC(=O)/C=C/c2ccc(O)c(O)c2)C1	inactive	–
O=C(/C=C/c1ccc(O)cc1)NCCc1ccc(O)cc1	inactive	–
COc1cc(C(=O)OC[C@@]2(O)CO[C@@H](OC[C@H]3O[C@@H](OC(C)C)[C@H](O)[C@@H](O)[C@@H]3O)[C@@H]2O)cc(OC)c1O	inactive	–
COc1cc(C(=O)O[C@H]2C[C@](O)(C(=O)O)C[C@H](O)[C@H]2OC(=O)/C=C/c2ccc(O)c(O)c2)cc(OC)c1O	–	inhibition at 10 µM [3]: 42.2%; viability at 1 h, 100 µM [4]: 61%
COc1cc(C(=O)OC[C@@]2(O)CO[C@@H](OC[C@H]3O[C@@H](Oc4c(OC)cc5ccc(=O)oc5c4OC)[C@H](O)[C@@H](O)[C@@H]3O)[C@@H]2O)cc(OC)c1O [ERYCIBOSIDE F]	–	inhibition at 10 µM [3]: 15.5%; viability at 1 h, 100 µM [4]: 44%
COc1cc2ccc(=O)oc2cc1O[C@@H]1O[C@H](CO[C@@H]2OC[C@](O)(COC(=O)c3cc(OC)c(O)c(OC)c3)[C@H]2O)[C@@H](O)[C@H](O)[C@H]1O	inactive	–
COc1cc(C(=O)O[C@H]2C[C@](O)(C(=O)O)C[C@H](OC(=O)/C=C/c3ccc(O)c(O)c3)[C@H]2O)cc(OC)c1O	inactive	–
O=C(O)/C=C/c1ccc(O)c(O)c1	inactive	–
O=C(O)c1ccc(O)c(O)c1	inactive	–
COc1cc(C(=O)OC[C@@]2(O)CO[C@@H](OC[C@H]3O[C@@H](Oc4cc5oc(=O)ccc5cc4OC)[C@H](O)[C@@H](O)[C@@H]3O)[C@@H]2O)ccc1O	inactive	–
COc1cc(C(=O)OC[C@@]2(O)CO[C@@H](OC[C@H]3O[C@@H](Oc4cc(OC)c(OC)c(OC)c4)[C@H](O)[C@@H](O)[C@@H]3O)[C@@H]2O)cc(OC)c1O	inactive	–
COc1cc2ccc(=O)oc2cc1O[C@@H]1O[C@H](CO)[C@@H](O)[C@H](O)[C@H]1O[C@@H]1OC[C@](O)(COC(=O)c2cc(OC)c(O)c(OC)c2)[C@H]1O	inactive	–
COc1cc(C(=O)OC[C@@]2(O)CO[C@@H](O[C@H]3[C@H](Oc4cc5oc(=O)ccc5cc4OC)O[C@H](CO)[C@@H](O)[C@@H]3O)[C@@H]2O)ccc1O	–	Activity [5]: inactive
COC(=O)[C@@]1(O)C[C@@H](OC(=O)/C=C/c2ccc(O)c(O)c2)[C@H](O)[C@H](OC(=O)c2cc(OC)c(O)c(OC)c2)C1	–	Activity [5]: inactive
CCCCOC(=O)[C@]1(O)C[C@@H](O)[C@@H](O)[C@H](OC(=O)/C=C/c2ccc(O)c(O)c2)C1	inactive	–
COC(=O)c1cc(OC)c2c(c1-c1c(CO)cc(OC)c3c1OCO3)OCO2 [BICYCLOL]	–	inhibition at 10 µM [3]: 11.2%; viability at 1 h, 100 µM [4]: 38%
COC(=O)[C@]1(O)C[C@@H](O)[C@@H](O)[C@H](OC(=O)/C=C/c2ccc(O)c(O)c2)C1	inactive	–
COc1cc2cc(-c3cc4cc(OC)c(O)cc4oc3=O)c(=O)oc2cc1O	–	Activity [5]: inactive
COc1cc2cc(Oc3cc4oc(=O)ccc4cc3OC)c(=O)oc2cc1O	Active	–
COc1cc(/C=C/C(=O)NCCc2ccc(O)cc2)ccc1O	inactive	–
O=C(/C=C/c1ccc(O)c(O)c1)O[C@@H]1C[C@](O)(C(=O)O)C[C@@H](O)[C@H]1O	inactive	–
